Measured values as given in ChEMBL document CHEMBL1153376, “Lipophilic lysine-spermine conjugates are potent polyamine transport inhibitors for use in combination with a polyamine biosynthesis inhibitor” (J Med Chem, 2009).
pIC50, pKi: −log10 of the molar value. The source made the active and inactive calls. No cut-off for these calls is given here.

Experiments:
[1] = biological target: T1, Ornithine decarboxylase (Homo sapiens) (UniProt P11926); experiment: Inhibition of ornithine decarboxylase activity in human SK-MEL cells at 10 uM after 24 hrs relative to control; format: cell-based; set-up: scale not given: the % may be the effect or the level left
T1 sequence (whole entry): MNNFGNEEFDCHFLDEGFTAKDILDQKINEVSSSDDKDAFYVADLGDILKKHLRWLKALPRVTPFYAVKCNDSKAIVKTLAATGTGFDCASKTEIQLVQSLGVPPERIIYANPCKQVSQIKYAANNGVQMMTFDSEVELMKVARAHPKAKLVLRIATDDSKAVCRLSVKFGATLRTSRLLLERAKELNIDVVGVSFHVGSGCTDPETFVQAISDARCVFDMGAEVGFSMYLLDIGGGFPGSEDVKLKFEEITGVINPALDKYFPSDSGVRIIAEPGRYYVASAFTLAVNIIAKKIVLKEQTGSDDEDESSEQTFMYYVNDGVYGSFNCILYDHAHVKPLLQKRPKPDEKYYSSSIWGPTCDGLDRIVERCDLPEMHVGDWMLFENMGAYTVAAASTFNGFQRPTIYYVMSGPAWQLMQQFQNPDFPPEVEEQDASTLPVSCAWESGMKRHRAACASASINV
Method in brief: (§1)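 SK-Mel human melanoma cells exposed to 10 µM agent alone for 24 h. Enzyme activity (ODC; SSAT) measured and expressed as % of untreated control.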

[2] = biological target: Diamine acetyltransferase 1 (Homo sapiens) (UniProt P21673); experiment: Inhibition of spermidine/spermine N1-acetyltransferase activity in human SK-MEL cells at 10 uM after 24 hrs relative to control; format: cell-based; set-up: scale not given: the % may be the effect or the level left; method in brief: as §1
MDA-MB-231 [3] = experiment: Inhibition of [2,9-3H]spermidine uptake in human MDA-MB-231 cells after 15 mins by Lineweaver-Burke plot analysis; format: functional, cell-based
Method in brief: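 Cells then washed three times in cold PBS and lysed in 0.1% SDS, and lysates scintillation-counted. Four substrate concentrations (0.3–3 µM) and five inhibitor concentrations (0.01–1.0 µM) plus control. Ki from slopes of Lineweaver-Burke plots against inhibitor concentration (Ki = y-intercept/slope).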

MDA-MB-231 [4] = experiment: Cytotoxicity against human MDA-MB-231 cells after 6 days by MTS/PMS dye assay; conditions: MDA-MB-231, 144 h
Mus musculus [5] = experiment: Antitumor activity against 7,12-dimethylbenz(alpha)anthracene-induced squamous cell carcinoma in FVB/N transgenic mouse model expressing K6/ODC gene assessed as tumor growth inhibition at 0.5 mg/kg, ip administered twice daily after 4 weeks; format: functional, organism-based; set-up: dose 0.5 mg/kg
Mus musculus [6] = species on record: Mus musculus; experiment: Antitumor activity against 7,12-dimethylbenz(alpha)anthracene-induced squamous cell carcinoma in FVB/N transgenic mouse model expressing K6/ODC gene assessed as tumor growth inhibition after 4 weeks; format: functional, organism-based

Chain of Diamine acetyltransferase 1 (Homo sapiens) (P21673 whole entry): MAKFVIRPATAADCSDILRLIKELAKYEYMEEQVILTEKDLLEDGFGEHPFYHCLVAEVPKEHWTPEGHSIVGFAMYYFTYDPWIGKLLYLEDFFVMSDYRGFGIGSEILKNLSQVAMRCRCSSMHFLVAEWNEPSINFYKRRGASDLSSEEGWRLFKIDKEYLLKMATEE

| Structure (SMILES) | Activity [1] [%] | Activity [2] [%] | pKi (MDA-MB-231 [3]) | pIC50 (MDA-MB-231 [4]) | Activity (Mus musculus [5]) | Activity (Mus musculus [6]) |
| --- | --- | --- | --- | --- | --- | --- |
| CCCCCCCC(=O)NCCCC[C@H](N)C(=O)NCCCNCCCCNCCCN | 110 | 40 | – | – | – | – |
| CCCCCCCCCCCCCCCC(=O)NCCCC[C@@H](N)C(=O)NCCCNCCCCNCCCN [AMXT-1501] | – | – | 7.98 | 4.24 | Active | – |
| CCCCCCCCCCCCCCCC(=O)NCCCC[C@H](N)C(=O)NCCCNCCCCNCCCN | 46 | 40 | 8.12 | – | – | – |
| NCCCC(N)(C(=O)O)C(F)F (centres undefined) | – | – | – | – | – | Active |
